Source: PubChem (SRMLSC)
BB579 growth dn: chemicals that inhibit yeast BB579 growth in restrictive medium (lifespan-shortening candidates); S. cerevisiae BB579 growth, OD615, 48 h; inhibition, % at 10 µM; 140,000 tested, 0.51% active;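 active = inhibition above a set limit, 3 SD over the mean compound inhibition, cut at about 44% in these data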
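Test system: DeaD yeast strain BB579 / Buffer or medium: restrictive glucose-based CSMM-D medium / Doses: single 10 µM dose / Schedule: 4 h cell preincubation, 48 h compound exposure, 30 °C humidified / Technique: culture absorbance at 615 nm / Controls: amphotericin B positive control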
PostGolgi ctrl: growth of the yeast control strain, post-Golgi counter-screen; efflux-deficient yeast background strain, growth absorbance A615, 16 h; inhibition, % at 10 µM; 98,000 tested, 5% active; AID 738
Yeast life ext: extends the lifespan of yeast | S. cerevisiae growth with nicotinamide, OD615; deaD strain in restrictive glucose medium | inhibition of the nicotinamide effect, % at 10 µM | 130,000 tested, 0.68% active;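 active = inhibition above a set limit, placed 3 SD over the median of all compounds, cut at about 26% in these data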;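 also: 0% = nicotinamide-treated wells and 100% = cells grown without nicotinamide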
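System: DeaD-strain S. cerevisiae / Buffer or medium: CSMM-D, restrictive glucose (dextrose) synthetic minimal medium / Probe or stimulus: nicotinamide, 1.5 mM, co-present with compound / Compound: one concentration, 10 µM, DMSO 0.25% / Incubation: 48 h compound exposure at 30 °C, humidified / Technique: optical density (absorbance) at 615 nm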
PostGolgi yeast: growth inhibition of a yeast mutant, post-Golgi transport screen; AID 739; 98,000 tested, 0.9% active; inhibition, % at 10 µM; post-Golgi transport phenotypic cell assay;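 also: yeast cells grown in 1536-well plates; yeast grown about 18 h at 30C before absorbance read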
An asterisk follows results filed as active. This is one part of a sample in which hits are shown more often than they occur. Rule as the data show it, unless noted: active = inhibition above about 30%; inactive = the rest.

Screening CCSC(C)CC1CC(=O)CC(=O)C1 (configuration not stated) returned BB579 growth dn -18, PostGolgi ctrl 13, Yeast life ext 18 and PostGolgi yeast 2.
Screening Cc1ccc2cc(C(c3nnnn3CC3CCCO3)N3CCc4ccccc4C3)c(=O)[nH]c2c1 (configuration not stated) returned BB579 growth dn -67, PostGolgi ctrl 42*, Yeast life ext -7 and PostGolgi yeast -13.
For CC(=O)Nc1ccc(N2CCCCC2)c(C(=O)Nc2cccc(C)c2)c1 the results were BB579 growth dn -16, PostGolgi ctrl 31*, Yeast life ext -23 and PostGolgi yeast -17.
For CCOC(=O)c1cnc2c(C)c(C)ccc2c1Nc1ccc(S(=O)(=O)Nc2ncccn2)cc1 the results were BB579 growth dn -37 and Yeast life ext 0.
CC1(C)CC(=O)C=C(OC(=O)c2ccc(Cl)cc2)C1 was read as BB579 growth dn -68, PostGolgi ctrl 7, Yeast life ext 27 and PostGolgi yeast 9.
Screening O=C(Nc1ccc(Cl)cc1)N1CCSCC1 returned BB579 growth dn -74, PostGolgi ctrl 44*, Yeast life ext -9 and PostGolgi yeast -2.
Screening COc1ccc2[nH]c(=O)c(CN(CCO)S(=O)(=O)c3ccc4c(c3)OCCO4)cc2c1 returned BB579 growth dn -4, PostGolgi ctrl 2, Yeast life ext -20 and PostGolgi yeast -15.
Screening CCOc1ccccc1N(CC(=O)Nc1ccc2c(c1)OCO2)S(C)(=O)=O returned BB579 growth dn 0, PostGolgi ctrl 5, Yeast life ext -16 and PostGolgi yeast -13.
For O=S(=O)(NCC(c1cccnc1)N1CCN(c2ccccc2)CC1)c1cc(F)ccc1F (configuration not stated) the results were BB579 growth dn -53, PostGolgi ctrl 75*, Yeast life ext -8 and PostGolgi yeast 95*.
For CCOC(=O)c1ccc(COC(=O)c2cc3ccccc3oc2=O)o1 the results were BB579 growth dn -52, PostGolgi ctrl 4, Yeast life ext -19 and PostGolgi yeast -10.
For Cn1c(N2CCCC2)nc2c1c(=O)n(Cc1ccc(F)cc1)c(=O)n2C the results were BB579 growth dn -17, PostGolgi ctrl 11, Yeast life ext -6 and PostGolgi yeast 0.
`O=C(Cn1c2c(sc1=O)C1c3ccccc3OCC1CS2)Nc1ccc(Cl)cc1` (configuration not stated) gave BB579 growth dn -59 and Yeast life ext 0.
CC1CCN(C(=O)CSc2ccc(-c3ccc(F)cc3)nn2)CC1 was read as BB579 growth dn -47, PostGolgi ctrl 8, Yeast life ext -19 and PostGolgi yeast 4.
`O=C(Nc1nc2ccccc2s1)C1CC(=O)N(c2ccc(F)cc2)C1` (configuration not stated) gave BB579 growth dn -14, PostGolgi ctrl 1, Yeast life ext -15 and PostGolgi yeast -7.
For OC1(c2cn(Cc3ccccc3)nn2)CCCCC1 the results were BB579 growth dn -30, PostGolgi ctrl 38*, Yeast life ext -13 and PostGolgi yeast 0.
For CCCC(=Nc1ccccc1OC)C1=C(O)CC(c2ccccc2)CC1=O (configuration not stated) the results were BB579 growth dn -20 and Yeast life ext 59*.
For O=C(NNc1ccccn1)C(=O)NNS(=O)(=O)c1ccc(Cl)cc1 the results were BB579 growth dn -22, PostGolgi ctrl 31*, Yeast life ext -6 and PostGolgi yeast 3.
For Fc1ccccc1NC(=S)N1CCN(Cc2ccccc2)CC1 the results were BB579 growth dn -17 and Yeast life ext 2.
CCCCOCC1CN(c2ccccc2)C(=O)CS1 (configuration not stated) was read as BB579 growth dn -30, PostGolgi ctrl 9, Yeast life ext 3 and PostGolgi yeast 0.
Screening Cc1ccc(C)c(N2CCN(Cc3nnnn3C3CCCCC3)CC2)c1 returned BB579 growth dn -38, PostGolgi ctrl 38*, Yeast life ext -3 and PostGolgi yeast 18.
For Cc1cc(C)c(C#N)c(SCC(=O)N2CCN(Cc3ccccc3)CC2)n1 the results were BB579 growth dn -11, PostGolgi ctrl 31*, Yeast life ext -8 and PostGolgi yeast 16.
`CC(=O)/C(=N\Nc1ccc(C)cc1)N1CCOCC1` gave BB579 growth dn 92*, PostGolgi ctrl -9, Yeast life ext -13 and PostGolgi yeast 20.
`COc1cc(S(=O)(=O)N2CCN(c3ccccc3)CC2)ccc1Cl` gave BB579 growth dn -16, PostGolgi ctrl 19, Yeast life ext -5 and PostGolgi yeast 12.
For O=C(CCSCCc1ccccn1)Nc1c(F)c(F)c(F)c(F)c1F the results were BB579 growth dn -27 and Yeast life ext 27*.
For CCOC(=O)C1CCCCN1Cc1ccccc1C(F)(F)F (configuration not stated) the results were BB579 growth dn -7.
CCSc1nnc(NC(=O)c2cc(C)nc3ccccc23)s1 was read as BB579 growth dn -38, PostGolgi ctrl 39*, Yeast life ext -11 and PostGolgi yeast -7.
